Screens: PubChem, The Scripps Research Institute Molecular Screening Center
A selection: hits, their analogues and other compounds. The true share with any hit is near 2.5%.
SIAE primary: blocks human sialic acid acetylesterase; Q9HAT2; SIAE FP-Rh probe binding, fluorescence polarization; inhibition, % at 9.66 µM; actives 0.69% (n = 370,000); AID 1053197;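 active = inhibition above a cutoff: mean of compounds within the control limits plus 3 SD of those, cut at about 17% in these data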;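 note: 0% = plate median of compound wells and 100% = probe without SIAE protein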
Target sequence (Q9HAT2 whole entry, looked up): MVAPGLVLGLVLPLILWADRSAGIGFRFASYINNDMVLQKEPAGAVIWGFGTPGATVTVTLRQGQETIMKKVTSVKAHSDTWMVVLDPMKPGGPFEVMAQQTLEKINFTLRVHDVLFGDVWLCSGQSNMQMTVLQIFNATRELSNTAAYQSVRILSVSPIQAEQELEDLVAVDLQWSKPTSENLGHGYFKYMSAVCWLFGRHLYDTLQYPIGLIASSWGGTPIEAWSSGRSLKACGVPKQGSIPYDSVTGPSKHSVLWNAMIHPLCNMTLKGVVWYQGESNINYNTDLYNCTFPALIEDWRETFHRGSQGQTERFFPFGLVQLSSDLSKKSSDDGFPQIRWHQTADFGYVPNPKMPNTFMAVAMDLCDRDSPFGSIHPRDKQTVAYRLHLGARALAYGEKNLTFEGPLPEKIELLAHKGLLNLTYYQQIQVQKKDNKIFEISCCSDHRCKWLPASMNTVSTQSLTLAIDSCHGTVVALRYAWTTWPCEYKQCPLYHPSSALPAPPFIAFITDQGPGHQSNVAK
HTRA1 inhibitor: inhibitors of human serine peptidase HTRA1; Q92743; recombinant HTRA1, FP-rhodamine activity-based probe, fluorescence polarization; inhibition, % at 5.96 µM; actives 0.5% (n = 340,000); in the data active = inhibition above about 36%;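 note: 0% = enzyme with DMSO and 100% = wells lacking enzyme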
TCR-CD3 inh: inhibitors of human TCR-CD3 interaction; TAMRA-labeled TCR probe fluorescence, biochemical; inhibition, % at 9.4 µM; actives 0.37% (n = 360,000); in the data active = inhibition above about 19%;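 note: recombinant mutant TCR 2C K166C tagged with TAMRA read by polarization; 0% = receptor in buffer alone and 100% = receptor with positive control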
rCAG RNA binder: binds r(CAG) RNA repeats; r(CAG) RNA repeat, TO-PRO-1 dye displacement fluorescence; inhibition, % at 3 µM; actives 1.3% (n = 370,000);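 active = inhibition above the plate cutoff, the mean of all test compounds on that plate plus 3 SD, cut at about 35% in these data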;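 note: 0% = DMSO alone and 100% = 100 µM mitoxantrone as full dye displacement; higher means more dye released from RNA so lower well fluorescence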
ABHD4 inh: ABHD4 (mouse) inhibition, primary FP screen. purified mABHD4, FP-Rh probe fluorescence polarization. inhibition, % at 8.92 µM. actives 0.54% (n = 370,000). AID 720543;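 active = inhibition exceeding the mean over every tested compound plus 3 SD, cut at about 30% in these data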;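 note: 0% = plate median of compound wells and 100% = S159A mutant with DMSO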
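Assay system: Wild-type mouse ABHD4 protein | Medium: HEPES pH 7.0 buffer, 150 mM NaCl, 0.01% Pluronic F-127 | Incubation: Enzyme–compound pre-incubation 45 min, then probe 60 min, both 25 °C | Technique: Fluorescence polarization with parallel and perpendicular emission, 525/598 nm | Evaluation: % inhibition of FP-Rh probe binding versus controls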
SIAE inh conf: human SIAE inhibition, confirmation; AID 1117263; shares compounds with SIAE primary; SIAE FP-Rh activity-based probe, fluorescence polarization; actives 13% (n = 2,300); inhibition, % at 9.66 µM;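 active = mean inhibition of the replicates above the hit cutoff set in the primary screen, cut at about 17% in these data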;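 note: 0% = SIAE with DMSO and probe and 100% = probe without SIAE; inhibitors lower polarization as more probe stays unbound to SIAE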
* = called active by the depositor; x = not tested or not shown.

SMILES	SIAE primary	HTRA1 inhibitor	TCR-CD3 inh	rCAG RNA binder	ABHD4 inh	SIAE inh conf
CCN(CC)c1ccc(/C=N/NC(=O)c2cccc(S(=O)(=O)Nc3ccccc3OC)c2)c(O)c1	35*	36*	15	19	23	8
CN(C)c1ccc(/C=N/N2C(=S)SC(C)(C)C2N(O)C(=O)Nc2ccc([N+](=O)[O-])cc2)cc1 (centres undefined)	21*	-12	0	8	4	14
CCn1cnc2c(oc3ccccc32)c1=O	20*	-8	0	-3	-4	1
Cc1cc(C)cc(N(CC(=O)NC2CCCC2)C(=O)C2(C)CC(=O)N=C3C=CC=CN32)c1 (centres undefined)	-1	0	0	-4	3	x
CC1(C(=O)NS(=O)(=O)Cc2ccccc2)CCN1C(=O)Cc1ccccc1 (centres undefined)	-1	x	-7	1	1	x
Cc1ccc(O)c(CNc2cccc3cccnc23)c1	4	22	-6	3	7	x
CCOC(=O)N1CCN(C(=O)COc2cccc3c2CCN(CC)C3=O)CC1	20*	-3	-4	-4	2	-1
O=C(Nc1ccc(O)cc1)c1cccc(Oc2ccc([N+](=O)[O-])cc2)c1	1	-3	-1	-1	-5	x
O=C(COc1ccc2c3c(c(=O)oc2c1)CCC3)NCc1ccncc1	-2	-1	4	0	0	x
C[C@@H]1CN([C@H](C)CO)C(=O)c2cc(Br)cnc2O[C@@H]1CN(C)C(=O)c1cccc(F)c1	17*	1	1	3	0	2
Cc1ccc(NC(=O)COC(=O)CCc2ccccc2)c(Cl)c1	22*	-6	-2	0	5	2
Cc1oc2c(c(C)cc3oc(=O)c(CC(=O)N[C@@H](C)C(=O)O)c(C)c32)c1C	-2	1	1	18	-3	x
CC(C)(C)c1ccc(/C=C/C(=O)c2ccc(NC3=NCCCS3)cc2)cc1	21*	-56	1	1	4	12
CC(/C=C(\NC(=O)c1ccccc1)C(=O)N=Nc1c(O)[nH]c2ccc(C)cc12)=C\c1ccccc1	21*	-22	5	11	4	9
COc1cccc(NC(=O)C2(C)CCN2C(=O)CC2CC2)c1 (centres undefined)	1	x	5	-1	1	x
O=[N+]([O-])c1ccc(-c2cc(-c3ccc(Cl)cc3)n[nH]2)cc1	-40	-14	-1	4	-1	x
COc1ccccc1CNC(=O)COC(=O)c1ccc(C)s1	23*	-4	5	0	4	4
CCOC(=O)c1ccc(N/C=C2\CCCCC2=O)cc1	-1	-2	-5	1	2	x
CSc1ccc(CN(C)C(=O)c2cccc(S(=O)(=O)N3CCN(Cc4ccccc4)CC3)c2)cc1	-2	-10	2	1	-4	x
CC(C)(C)n1ncc2c(=O)n(CC(=O)c3ccc(Cl)cc3)cnc21	-6	-1	4	0	-10	x
COCc1nnc(NC(=O)C23CC4CC(CC(C4)C2)C3)s1	18*	-4	-4	-8	-8	4
CS(=O)(=O)N(Cc1ccc(C(=O)NCCSCc2ccco2)cc1)c1ccccc1	18*	-6	9	-2	1	-3
CC(C)(C)C(=O)N1CCN(c2ncccc2C(F)(F)F)CC1	1	-1	8	-6	-2	x
Cc1ccccc1NS(=O)(=O)c1cc(S(C)(=O)=O)ccc1C	1	-1	11	1	-2	x
O=S1(=O)N=C(N/N=C/c2cccs2)c2ccccc21	3	29	-1	2	9	x
SMILES	SIAE primary	HTRA1 inhibitor	TCR-CD3 inh	rCAG RNA binder	ABHD4 inh	SIAE inh conf
COc1ccc(-c2cc(NC(=O)Cc3c(C)[nH]c4ccccc34)ccc2Nc2cccnc2)cc1OC	17*	x	0	16	5	6
CSCCC(NC(=O)c1ccc([N+](=O)[O-])cc1Cl)C(=O)OCC(=O)NC(=O)CN1CCCC1=O (centres undefined)	2	1	-2	2	0	x
COC(=O)C1OC(OC2CC[C@]3(C)C(CC[C@@]4(C)[C@@H]3CC=C3[C@@H]5CC(C)(C)CC[C@]5(C(=O)OC5OC(CO)C(O)C(O)C5O)CC[C@]34C)C2(C)C)C(O)C(O)C1O[C@H]1OCC(O)C(O)C1O (some centres undefined)	x	-15	x	x	x	x
CCN(Cc1ccccc1)C(=O)c1[nH]c2ccc(OC)cc2c1C	4	-10	1	-3	3	x
O=C(CN1C(=O)NC(Cc2c[nH]c3ccccc23)C1=O)Nc1cccc(S(=O)(=O)N2CCCC2)c1 (centres undefined)	-2	-8	-3	9	-4	x
Cc1n[nH]c(=S)n(/N=C/c2cccs2)c1=O	19*	2	-4	0	1	-2
O=c1c2ccccc2oc2cc(Br)ccc12	20*	-14	2	1	2	4
O=C(N/N=C/c1ccc(O)cc1O)c1ccc(NC(=O)C2CCCCC2)cc1	26*	-18	12	11	12	3
